Measurements taken from ChEMBL document CHEMBL1122207, “Antitumor agents. 2. Bisguanylhydrazones of anthracene-9,10-dicarboxaldehydes” (1982).

Assays:
Format in all cases: functional
[1] = tested on: Mus musculus; test: Percent increase in median life span of BDF1 mice with P-388 leukemia at dose 6.25 mg/kg administered intraperitoneally; details: BDF1, P388, ip, route intraperitoneal
[2] = organism: Mus musculus; test: Number of survivors of the total treated mice with B-16 melanoma, at 60 days.
Method in brief: (§1)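 BDF1 mice were implanted ip with a homogenate from 0.05 g of B-16 melanoma and dosed ip on days 1-9. Cures are survivors over total at 60 days.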

[3] = organism: Mus musculus; test: Anticancer activity measured as the number of survivors of the total treated mice with P-388 leukemia at 30 days.
Method in brief: (§2)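 BDF1 or CDF1 mice given 10^6 ascitic P-388 leukemia cells ip, then treated ip on days 1, 5 and 9. Cures are survivors over total treated at 30 days.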

[4] = tested on: Mus musculus; test: Percent increase in median life span of BDF1 mice with B-16 melanoma at dose 6.00 mg/kg administered intraperitoneally; details: BDF1, B16, ip, route intraperitoneal
Method in brief: (§3)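 BDF1 mice were implanted ip with a homogenate from 0.05 g of B-16 melanoma. Ip dosing ran on days 1-9, starting 24 h after implant, in dose-response studies following NCI protocols. The read-out was percent increase in life span (ILS). T/C ≥125% was taken as significant.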

[5] = tested on: Mus musculus; test: Percent increase in median life span of BDF1 mice with madison lung 109 leukemia administered intraperitoneally
[6] = tested on: Mus musculus; test: Percent increase in median life span of BDF1 mice with advanced L-1210 leukemia at dose 6.2 mg/kg administered intraperitoneally; treatment day +2 iv; details: L1210
[7] = tested on: Mus musculus; test: Percent tumor inhibition at non-lethal dose was determined in BDF1 mice with madison lung 109 leukemia; 1, 5, 9 days of sc treatment relative to tumor inoculation
[8] = organism: Mus musculus; test: Cures is the number of survivors of the total treated mice (6) with advanced L-1210 leukemia, at 30 days.
Method in brief: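 Advanced L-1210 leukemia, with ip treatment on days 5, 9 and 13 relative to tumor inoculation.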

[9] = tested on: Mus musculus; test: Percent increase in median life span of BDF1 mice with B-16 melanoma at dose 3 mg/kg administered intraperitoneally; 1-9 days of ip treatment relative to tumor inoculation; details: BDF1, B16, ip, route intraperitoneal; method in brief: as §3
[10] = tested on: Mus musculus; test: Percent increase in median life span of BDF1 mice with advanced P-388 leukemia at dose 12.5 mg/kg administered intraperitoneally; 4, 8, 12 days of ip treatment relative to tumor inoculation; details: P388, ip, 288 h, route intraperitoneal
[11] = tested on: Mus musculus; test: Percent increase in median life span of BDF1 mice with Colon 26 at dose 3.1 mg/kg administered intraperitoneally; 1, 5, 9 days of ip treatment relative to tumor inoculation; details: BDF1, Colon 26, ip, 216 h, route intraperitoneal
[12] = organism: Mus musculus; test: Cures is the number of survivors of the total treated mice (8) with Colon 26, at 60 days.
[13] = organism: Mus musculus; test: Cures is the number of survivors of the total treated mice (10) with B-16 melanoma, at 60 days.; method in brief: as §1
[14] = tested on: Mus musculus; test: Percent increase in median life span of BDF1 mice with P-388 leukemia at dose 6.25 mg/kg administered intraperitoneally; 1, 5, 9 days of ip treatment relative to tumor inoculation; details: BDF1, P388, ip, 216 h, route intraperitoneal
Method in brief: (§4)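 BDF1 or CDF1 mice given 10^6 ascitic leukemia cells ip, then dosed ip on days 1, 5 and 9. Read-out is percent increase in life span versus untreated controls. Cures were scored as survivors/total at 30 days; when cures reached 50% or more, the run was extended until a specific ILS could be calculated. T/C ≥125% counted as significant.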

[15] = tested on: Mus musculus; test: Percent increase in median life span of BDF1 mice with B-16 melanoma at dose 3.00 mg/kg administered intraperitoneally; details: BDF1, B16, ip, route intraperitoneal; method in brief: as §3
[16] = tested on: Mus musculus; test: Percent increase in median life span of BDF1 mice with P-388 leukemia at dose 12.5 mg/kg administered intraperitoneally; details: BDF1, P388, ip, route intraperitoneal
[17] = tested on: Mus musculus; test: Percent increase in median life span of BDF1 mice with B-16 melanoma at dose 6.25 mg/kg administered intraperitoneally; details: BDF1, B16, ip, route intraperitoneal; method in brief: as §3
[18] = organism: Mus musculus; test: Cures is the number of survivors of the total treated mice (5) with L-1210 leukemia, at 30 days.
[19] = tested on: Mus musculus; test: Percent increase in median life span of BDF1 mice with P-388 leukemia at dose 6.25 mg/kg administered intraperitoneally; range 125-145%; 1, 5, 9 days of ip treatment relative to tumor inoculation; details: BDF1, P388, ip, 216 h, route intraperitoneal; method in brief: as §4
[20] = tested on: Mus musculus; test: Percent increase in median life span of BDF1 mice with Colon 26 at dose 12.5 mg/kg administered intraperitoneally; 1, 5, 9 days of ip treatment relative to tumor inoculation; details: BDF1, Colon 26, ip, 216 h, route intraperitoneal
[21] = organism: Mus musculus; test: Cures is the number of survivors of the total treated mice (12) with P-388 leukemia, at 30 days.; method in brief: as §2
[22] = organism: Mus musculus; test: Cures is the number of survivors of the total treated mice (10) with advanced B-16 melanoma, at 30 days.
[23] = tested on: Mus musculus; test: Percent increase in median life span of BDF1 mice with advanced B-16 melanoma at dose 6.2 mg/kg administered intraperitoneally; 5, 9, 13 days of ip treatment relative to tumor inoculation; details: B16, ip, 312 h, route intraperitoneal
[24] = organism: Mus musculus; test: Cures is the number of survivors of the total treated mice (10) with Colon 26, at 60 days.
[25] = tested on: Mus musculus; test: Percent increase in median life span of BDF1 mice with B-16 melanoma at dose 6.25 mg/kg administered intraperitoneally; 1-9 days of ip treatment relative to tumor inoculation; details: BDF1, B16, ip, route intraperitoneal; method in brief: as §3
[26] = tested on: Mus musculus; test: Percent increase in median life span of BDF1 mice with L-1210 leukemia at dose 6.2 mg/kg administered intraperitoneally; 1, 5, 9 days of ip treatment relative to tumor inoculation; details: BDF1, L1210, ip, 216 h, route intraperitoneal; method in brief: as §4
[27] = tested on: Mus musculus; test: Percent increase in median life span of BDF1 mice with P-388 leukemia at dose 300 mg/kg administered intraperitoneally; details: BDF1, P388, ip, route intraperitoneal
[28] = tested on: Mus musculus; test: Percent increase in median life span of BDF1 mice with B-16 melanoma at dose 300 mg/kg administered intraperitoneally; details: BDF1, B16, ip, route intraperitoneal; method in brief: as §3

Compound `CN(C)CCC/N=C(\S)N/N=C/c1c2ccccc2c(/C=N/N/C(S)=N/CCCN(C)C)c2ccccc12.Cl.Cl` has an ILS at 6.25 mg/kg [1] of 100%, a Cures [2] of 0 and a Cures [3] of 0. The ILS at 6 mg/kg [4] was 77%.
`Cl.Cl.Clc1ccc2c(/C=N/NC3=NCCCN3)c3ccccc3c(/C=N/NC3=NCCCN3)c2c1` was tested, and the ILS [5] was under 25%, the ILS at 6.2 mg/kg [6] was 28% and the Inhibition [7] was 16%. The Cures [8] was 0, the ILS at 3 mg/kg [9] was 194% and the ILS at 12.5 mg/kg [10] was 80%. The ILS at 3.1 mg/kg [11] was 175%, the Cures [12] was 1 and the Cures [13] was 6. It also gave an ILS at 6.25 mg/kg [14] of 127%.
With `Br.Br.CN(C)CC/N=C(\S)N/N=C/c1c2ccccc2c(/C=N/N/C(S)=N/CCN(C)C)c2ccccc12` the ILS at 6.25 mg/kg [1] was 106%, the Cures [2] was 0 and the Cures [3] was 0. It also gave an ILS at 3 mg/kg [15] of 47%.
`C(=N\NC1=NCCN1)/c1c2ccccc2c(/C=N/NC2=NCCN2)c2cc3ccccc3cc12.Cl.Cl` gave an ILS at 12.5 mg/kg [16] of 91%, a Cures [3] of 0 and an ILS at 6.25 mg/kg [17] of 136%. It also gave a Cures [13] of 1.
With `Cc1ccc2c(/C=N/NC3=NCCN3)c3ccccc3c(/C=N/NC3=NCCN3)c2c1.Cl.Cl` the Cures [18] was 0, the ILS at 6.25 mg/kg [19] was 145% and the ILS at 12.5 mg/kg [20] was at least 63%. It also gave a Cures [21] of 1, a Cures [22] of 3 and an ILS at 6.2 mg/kg [23] of 35%. For the same compound, the Cures [24] was 0, the Cures [13] was 4 and the ILS at 6.25 mg/kg [25] was 172%. The ILS at 6.2 mg/kg [26] was 42%.
`N/C(S)=N/N=C/c1c2ccccc2c(/C=N/N=C(\N)S)c2ccccc12` showed an ILS at 300 mg/kg [27] of 71%, a Cures [3] of 0 and an ILS at 300 mg/kg [28] of 0%.
